# From ChEMBL document CHEMBL3525987, “Assessment of exposure of metabolites in preclinical species and humans at steady state from the single-dose radiolabeled absorption, distribution, metabolism, and excretion studies: a case study” (Drug Metab Dispos, 2012)
# How the values were obtained:
# Details in all cases: in vivo
# [1] = tested on: Rattus norvegicus; experiment: Cmax as total radioactivity in male Sprague-Dawley rat plasma at 10 mg/kg, po administered as single dose via gavage by LC-MS/MS analysis; format: ADME, organism-based; parameters: dose 10 mg/kg, dosed compound name [14C]lixivaptan, route oral
# Outline: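 Jugular-cannulated Sprague-Dawley rats (5/gender) were fasted 18 h and gavaged once with 10 mg/kg [14C]lixivaptan suspended in water/pluronic F68. K2EDTA blood was taken at 0.25–168 h, with donor blood replaced from 1 h on. Total radioactivity was read by LSC (ng-equiv/ml) and parent by validated LC-MS/MS. Noncompartmental Cmax, log-linear kel and trapezoidal AUC followed.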
# [2] = tested on: Canis familiaris; experiment: Cmax as total radioactivity in male beagle dog plasma at 10 mg/kg, po administered as single dose by LC-MS/MS analysis; format: ADME, organism-based, Canis lupus familiaris; parameters: dose 10 mg/kg, dosed compound name [14C]lixivaptan, route oral
# Outline: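 Four male beagles were fasted 18 h and gavaged once with 10 mg/kg (2 ml/kg) [14C]lixivaptan as a 5.0 mg/ml water/pluronic F68 suspension. Jugular K2EDTA blood was sampled from 0.25 to 168 h. Plasma total radioactivity was counted by LSC as ng-equiv/ml and lixivaptan by validated LC-MS/MS. Noncompartmental Cmax, t1/2 and trapezoidal AUC were derived.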
# [3] = Drug recovery in urine of human at […], po administered as single dose measured after 168 hrs by liquid scintillation counting; format: ADME, organism-based; parameters: dosed compound name [14C]lixivaptan, route oral
# Outline: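 Healthy male volunteers given single oral 100 mg (200 µCi) [14C]drug capsules after ≥10 h fast. Urine at 0-4, 4-8, 8-12, 12-24 h then 24-h intervals; feces as passed, to 168 h. Urine LSC; feces homogenized in water, combusted, LSC; % of dose.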
# [4] = Drug recovery in urine of male Sprague-Dawley rat at 10 mg/kg, po administered as single dose via gavage measured after 168 hrs by liquid scintillation counting; format: ADME, organism-based; parameters: dose 10 mg/kg, dosed compound name [14C]lixivaptan, route oral
# Outline: (§1)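 Intact SD rats (3/gender) dosed by gavage with [14C]drug 10 mg/kg (10 ml/kg, pluronic F68/water), housed in metabolism cages; urine and feces at 0-8, 8-24 h, then every 24 h to 7 days. Urine counted by LSC; feces homogenized 20% w/w in water, combusted, trapped CO2 counted; cage wash/debris included; % of dose.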
# [5] = tested on: Rattus norvegicus; experiment: Drug recovery in cage wash/debris of female Sprague-Dawley rat at 10 mg/kg, po administered as single dose via gavage measured after 168 hrs by liquid scintillation counting; format: ADME, organism-based; parameters: dose 10 mg/kg, dosed compound name [14C]lixivaptan, route oral; outline: as §1
# [6] = tested on: Rattus norvegicus; experiment: Total drug recovery in bile duct-cannulated male Sprague-Dawley rat at 10 mg/kg, po administered as single dose via gavage measured from 0 to 48 hrs by liquid scintillation counting; format: ADME, organism-based; parameters: dose 10 mg/kg, dosed compound name [14C]lixivaptan, route oral
# Outline: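 Male BDC rats (n=5) given oral [14C]drug as a suspension in deionized water with pluronic F68 (10 ml/kg). Drinking water supplemented with bile salts, NaCl and KCl. Bile collected on wet ice at 0-4, 4-8, 8-24 and 24-48 h. Duplicate aliquots counted by LSC; recovery expressed as % of dose in bile.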
# [7] = Drug recovery in urine of male beagle dog at 10 mg/kg, po administered as single dose via gavage measured after 168 hrs by liquid scintillation counting; format: ADME, organism-based, Canis lupus familiaris; parameters: dose 10 mg/kg, dosed compound name [14C]lixivaptan, route oral
# Outline: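 Four male beagles got 10 mg/kg (2 ml/kg) [14C]drug suspension (5.0 mg/ml, pluronic F68/water, 1.04 µCi/mg) by gavage. Urine and feces collected over dry ice at 0-8, 8-24 h, then every 24 h to 7 days; urine by LSC, fecal homogenates combusted then LSC; cage wash/debris included; % of dose.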
# [8] = tested on: Homo sapiens; experiment: AUC (0 to 24 hrs) in human at 100 mg, po administered as single dose; format: ADME, organism-based, Plasma; parameters: time < 24 hr, dose 100 mg, route oral, dosed compound name [14C]lixivaptan
# Outline: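 Healthy young men fasted 10 h and took one oral dose of [14C]lixivaptan, 100 mg (200 µCi) as two capsules with water, eating 4 h later. Plasma from each subject at 0.5, 2, 4, 8, 12, 24 and 36 h was acetonitrile-extracted and profiled by C18 radio-HPLC (formic acid/acetonitrile gradient) with flow detection. Component concentrations were % of radioactivity × total plasma radioactivity, giving AUC0-24 in ng-equiv.h/ml.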
# [9] = tested on: Canis familiaris; experiment: AUC (0 to 24 hrs) in beagle dog at 10 mg/kg, po administered as single dose; format: ADME, organism-based, Canis lupus familiaris, Plasma; parameters: time < 24 hr, dose 10 mg/kg, dosed compound name [14C]lixivaptan, route oral
# Outline: (§2)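 Four male beagles fasted 18 h were gavaged once with [14C]lixivaptan at 10 mg/kg (2 ml/kg). The 5.0 mg/ml suspension was in deionized water with pluronic F68 (1.04 µCi/mg). Jugular K2EDTA plasma was taken at 2, 8 and 24 h and extracted twice with 2 volumes of acetonitrile. Profiling used C18 radio-HPLC (ammonium formate/acetonitrile gradient) with on-line flow scintillation detection. Each peak is reported as percent of plasma radioactivity.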
# [10] = tested on: Homo sapiens; experiment: Cmax as total radioactivity in human plasma at 100 mg, po administered as single dose by LC-MS/MS analysis; format: ADME, organism-based; parameters: dose 100 mg, route oral, dosed compound name [14C]lixivaptan
# Outline: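 Fasted healthy males took one oral 100 mg (200 µCi) [14C]lixivaptan dose. Plasma was drawn from predose to 144 h. Total radioactivity was measured by LSC and converted to ng-equiv/ml via the dose specific activity; lixivaptan by validated LC-MS/MS. Noncompartmental analysis: Cmax observed; kel by log-linear regression; AUC0-t by linear trapezoid; extrapolation as Cest/kel.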
# [11] = tested on: Rattus norvegicus; experiment: Half life as total radioactivity in male Sprague-Dawley rat plasma at 10 mg/kg, po administered as single dose via gavage by LC-MS/MS analysis; format: ADME, organism-based; parameters: dose 10 mg/kg, dosed compound name [14C]lixivaptan, route oral
# Outline: (§3)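 Jugular-vein cannulated SD rats (5/gender) given gavage [14C]drug 10 mg/kg in pluronic F68/water; K2EDTA blood 0.25-168 h with donor blood replacement. Parent by validated LC-MS/MS, radioactivity by LSC; Tmax observed; t1/2 = 0.693/kel by terminal log-linear regression.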
# [12] = tested on: Rattus norvegicus; experiment: Half life as total radioactivity in female Sprague-Dawley rat plasma at 10 mg/kg, po administered as single dose via gavage by LC-MS/MS analysis; format: ADME, organism-based; parameters: dose 10 mg/kg, dosed compound name [14C]lixivaptan, route oral; outline: as §3
# [13] = tested on: Homo sapiens; experiment: Drug level in human plasma at 100 mg, po administered as single dose measured after 8 hrs by liquid scintillation counting; format: ADME, organism-based; parameters: dosed compound name [14C]lixivaptan
# Outline: (§4)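 Healthy male volunteers fasted ≥10 h, given single oral 100 mg (200 µCi) [14C]drug as two 50-mg capsules with 250 ml water. Plasma (from ~50 ml blood) at 0.5, 2, 4, 8, 12, 24, 36 h, profiled per subject. Acetonitrile extraction, C18 radio-HPLC with 0.2% formic acid acetonitrile/water gradient, on-line radioactivity detection as % plasma radioactivity; ng-equiv/ml from % × total radioactivity.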
# [14] = tested on: Homo sapiens; experiment: Drug level in human plasma at 100 mg, po administered as single dose measured after 24 hrs by liquid scintillation counting; format: ADME, organism-based; parameters: dosed compound name [14C]lixivaptan; outline: as §4
# [15] = tested on: Homo sapiens; experiment: Drug level in human plasma at 100 mg, po administered as single dose measured after 36 hrs by liquid scintillation counting; format: ADME, organism-based; parameters: dosed compound name [14C]lixivaptan; outline: as §4
# [16] = tested on: Rattus norvegicus; experiment: Drug level in female Sprague-Dawley rat plasma at 10 mg/kg, po administered as single dose via gavage measured after 1 hr by liquid scintillation counting; format: ADME, organism-based; parameters: dose 10 mg/kg, dosed compound name [14C]lixivaptan, route oral
# Outline: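 Sprague-Dawley rats (9/gender) were fasted 18 h and gavaged once with [14C]lixivaptan at 10 mg/kg (10 ml/kg), about 29.8 µCi/mg, suspended in deionized water with pluronic F68. Plasma came by cardiac puncture under isoflurane at 1, 8 and 24 h (3/gender/time) and was extracted twice with 2 volumes of acetonitrile. C18 radio-HPLC with a flow scintillation detector gave percent of plasma radioactivity per peak.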
# [17] = tested on: Canis familiaris; experiment: Drug level in beagle dog plasma at 10 mg/kg, po administered as single dose measured after 8 hrs by liquid scintillation counting; format: ADME, organism-based, Canis lupus familiaris; parameters: dose 10 mg/kg, dosed compound name [14C]lixivaptan, route oral; outline: as §2
smiles,measurement,setting,value
Cc1ccc(F)cc1[14C](=O)Nc1ccc(C(=O)N2Cc3cccn3Cc3ccccc32)c(Cl)c1,Cmax,[1],2820 ngequiv/ml
same,Cmax,[2],3570 ngequiv/ml
same,Radiolabel recovery,[3],20.5%
same,Radiolabel recovery,[4],5.77%
same,Radiolabel recovery,[5],3.51%
same,Radiolabel recovery,[6],65.4%
same,Radiolabel recovery,[7],7.95%
same,AUC,[8],1860 ng.Eq.hr/ml
same,AUC,[9],11200 ng.Eq.hr/ml
same,Cmax,[10],1770 ngequiv/ml
same,t1/2,[11],36.6 h
same,t1/2,[12],33.6 h
same,Compound recovery,[13],6.7%
same,Compound recovery,[14],5.5%
same,Compound recovery,[15],3.6%
same,Compound recovery,[16],29.9%
same,Compound recovery,[17],14.9%
